Source: ChEMBL document CHEMBL3877253, “Discovery of new hit-molecules targeting Plasmodium falciparum through a global SAR study of the 4-substituted-2-trichloromethylquinazoline antiplasmodial scaffold” (Eur J Med Chem, 2017)

Tested on: Plasmodium falciparum
Experiment: Antiplasmodial activity against chloroquine/pyrimethamine/proguanil-resistant Plasmodium falciparum K1 infected in human erythrocytes after 72 hrs by SYBR Green 1 dye based fluorescence spectrophotometric method
Assay type: functional, cell-based
Conditions: K1, 72 h

Clc1ccc(Nc2cc(C(Cl)(Cl)Cl)nc3ccccc23)c(Cl)c1 and FC(F)(F)c1cccc(Nc2cc(C(Cl)(Cl)Cl)nc3ccccc23)c1 are the same in IC50: 1.3 µM for the first, 1.3 µM for the second.

First: Clc1ccc(Sc2nc3ccccc3nc2C(Cl)(Cl)Cl)cc1
Second: O=C1C(O)=C([C@H]2CC[C@H](c3ccc(Cl)cc3)CC2)C(=O)c2ccccc21 [ATOVAQUONE]
The IC50 of the first is 500-fold higher: 0.5 µM for the first, 0.001 µM for the second. The second is the more potent here.

Tested on: not listed separately
Experiment: Selectivity index, ratio of CC50 for human HepG2 cells to IC50 for chloroquine/pyrimethamine/proguanil-resistant Plasmodium falciparum K1 infected in human erythrocytes
Assay type: functional
Conditions: not given

First: Clc1ccc(Nc2cc(C(Cl)(Cl)Cl)nc3ccccc23)c(Cl)c1
Second: FC(F)(F)c1cccc(Nc2cc(C(Cl)(Cl)Cl)nc3ccccc23)c1
The “Ratio CC50/IC50” value of the first is higher: 9 for the first, 5 for the second.

Compared with Clc1ccc(Sc2nc3ccccc3nc2C(Cl)(Cl)Cl)cc1, O=C1C(O)=C([C@H]2CC[C@H](c3ccc(Cl)cc3)CC2)C(=O)c2ccccc21 [ATOVAQUONE] is higher in “Ratio CC50/IC50” value: 77.2 for the first, 15600 for the second.

In the case of C[C@H]1c2cccc(O)c2C(=O)C2=C(O)[C@]3(O)C(=O)C(C(N)=O)=C(O)[C@@H](N(C)C)[C@@H]3[C@@H](O)[C@@H]21.O [DOXYCYCLINE], the “Ratio CC50/IC50” value is reported as 3.3.

In the case of Clc1nc(C(Cl)(Cl)Cl)nc2ccccc12, the “Ratio CC50/IC50” value is reported as >2.3.

Tested on: not listed separately
Experiment: Cytotoxicity against human HepG2 cells assessed as reduction in cell viability after 72 hrs by MTT assay
Assay type: toxicity, cell-based
Conditions: not given
Outline: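 HepG2 hepatocarcinoma cells in RPMI with 10% FBS, L-glutamine, penicillin/streptomycin, 37 °C, 6% CO2. Seeded 5.10^3 cells/well, 24 h attachment, then compounds added from DMSO (final under 0.5% v/v) at various concentrations for 72 h, triplicates. Wells checked microscopically for precipitate. MTT 0.5 mg/mL 2 h, formazan dissolved in DMSO, A570 (ref 630 nm). Viability as % of untreated cells; CC50 from dose–response curve.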

Compared with Clc1ccc(Nc2cc(C(Cl)(Cl)Cl)nc3ccccc23)c(Cl)c1, FC(F)(F)c1cccc(Nc2cc(C(Cl)(Cl)Cl)nc3ccccc23)c1 is 1.8-fold lower in CC50 at 72 h: 11.7 µM for the first, 6.5 µM for the second.

First: Clc1ccc(Sc2nc3ccccc3nc2C(Cl)(Cl)Cl)cc1
Second: Clc1nc(C(Cl)(Cl)Cl)nc2ccccc12
The CC50 at 72 h of the first is lower: 38.6 µM for the first, > 125 µM for the second.

For O=C1C(O)=C([C@H]2CC[C@H](c3ccc(Cl)cc3)CC2)C(=O)c2ccccc21 [ATOVAQUONE], the CC50 at 72 h was > 15.6 µM.
